# Measurements reported in PubChem BioAssay.
# The source made the active and inactive calls.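 The calls were made as follows, unless noted: active = GFP response above 150% of the DMSO level; inconclusive = fewer than 70 events counted for a yeast strain; inactive = the rest.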
# Legend:
# [1] = hit retest on RPL19A-GFP reporter strain – cell-based, S. cerevisiae, flow cytometry, cherry picks, mother/daughter gates, confirmation (AID 2270;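 active = GFP response below 50% of the DMSO control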); conditions: 3 h, at 10 µM, stronger effect = lower value, 100 = same GFP as DMSO wells
# [2] = yeast TOR pathway reporter LAP4-GFP change – cell-based, cherry picks, flow cytometry, mother/daughter gates, confirmation (AID 2271;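 active = GFP response above 150% of the DMSO control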;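 also: ratio of sample to DMSO plate mean so 100% equals DMSO level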); conditions: S. cerevisiae LAP4-GFP strain, 3 h, at 10 µM, stronger effect = higher value, 100 means same as DMSO control
# In short: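 material = Alexa 633-stained baker's yeast GFP-fusion strain | amount = 0.2 OD600 cells | schedule = 30 °C, 3 h compound incubation, rotating | signal = GFP by flow cytometry | measure = per-gate (all, mother, daughter) GFP response vs DMSO | controls = positive rapamycin (400 ng/mL), negative DMSO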
# [3] = TOR pathway reporter MEP2-GFP, retest of hits – S. cerevisiae, flow cytometry GFP, cherry picks, confirmation (AID 2272;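 active = GFP response above 150% of the DMSO control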;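 also: ratio of well signal to plate DMSO mean so 100% equals DMSO level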); conditions: S. cerevisiae MEP2-GFP strain, 3 h, at 10 µM, stronger effect = higher value
# [4] = yeast AGP1-GFP fluorescence change, single-dose – cell-based, flow cytometry, S. cerevisiae, cherry picks, confirmation (AID 2273);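 also: median GFP channel fluorescence over the whole cell population gate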; conditions: S. cerevisiae AGP1-GFP strain, 3 h, at 10 µM
# [5] = TOR pathway CIT2 reporter hit retest – S. cerevisiae, GFP fusion, cherry picks, mother/daughter gates, confirmation (AID 2274); conditions: S. cerevisiae CIT2-GFP strain, flow cytometry, 3 h, at 10 µM, stronger effect = higher value
# [6] = measured here: daughter cell gate
# [7] = measured here: mother cell gate
# [8] = measured here: daughter cell gate response
# [9] = measured here: mother cell gate response
SMILES,GFP response vs DMSO [1],"GFP response vs DMSO [1, 6]","GFP response vs DMSO [1, 7]",GFP response relative to DMSO [2],"GFP response relative to DMSO [2, 8]","GFP response relative to DMSO [2, 9]",GFP response vs DMSO [3],"GFP response, % of DMSO [4]","GFP response, % of DMSO [5]","GFP response, % of DMSO [5, 6]","GFP response, % of DMSO [5, 7]"
O=C(CCCCCN1C(=O)c2cccc3cccc(c23)C1=O)N1CCOCC1,102% (inactive),101%,102%,102% (inactive),101%,103%,99% (inactive),99.8% (inactive),103% (inactive),101%,103%
O=C(COc1ccccc1[N+](=O)[O-])Nc1ccc(NC(=O)c2cc3ccccc3o2)cc1,100% (inactive),98.9%,99.3%,88.7% (inactive),92%,88.9%,103% (inactive),99.8% (inactive),92.2% (inactive),92.1%,91.8%
O=C(NCc1ccncc1)C12CC3CC(CC(Cl)(C3)C1)C2,96.2% (inactive),98.1%,96.8%,97% (inactive),95.9%,96.2%,99% (inactive),99.8% (inactive),105% (inactive),105%,103%
CCOC(=O)C1(CCCc2ccccc2)CCN(C(=O)c2cc(C)nn2CC)CC1,99.3% (inactive),99.8%,99.8%,98.8% (inactive),102%,98.5%,97.5% (inactive),99.3% (inactive),102% (inactive),104%,101%
COc1ccccc1C(=O)N1CCN(c2cccc(Cl)c2)CC1,97.2% (inactive),98.9%,95.8%,102% (inactive),102%,99.3%,100% (inactive),95.6% (inactive),96.9% (inactive),99.1%,95%
COc1ccccc1N1CCN(C2CCCN(Cc3cc(F)cc(F)c3)C2)CC1 (configuration not stated),96% (inactive),97.3%,95.9%,98.9% (inactive),97.5%,98.4%,99.3% (inactive),102% (inactive),103% (inactive),99.3%,104%
S=C(Nc1ccc(Cl)cc1)Nc1ccc2cn[nH]c2c1,93.9% (inactive),96.3%,93.3%,106% (inactive),108%,105%,101% (inactive),104% (inactive),103% (inactive),100%,104%
O=C(/C=C/c1ccccc1[N+](=O)[O-])c1ccccc1Br,92.9% (inactive),94.8%,89.1%,161% (active),139%,180%,101% (inactive),104% (inactive),90.9% (inactive),95.2%,82.8%
O=C(/C=C/c1ccnc2ccccc12)c1cccs1,101% (inactive),98.8%,99.5%,172% (active),156%,171%,126% (inactive),112% (inactive),90.7% (inactive),94.6%,84%
Cc1ccc(C2=NN(S(C)(=O)=O)C(c3ccc4nccnc4c3)C2)cc1 (configuration not stated),98.6% (inactive),99.4%,97.6%,101% (inactive),101%,99.3%,100% (inactive),96.8% (inactive),101% (inactive),103%,99.7%
CC(C)c1nnc(-c2ccc(Cl)cc2)c(N(C)C)n1,98.9% (inactive),99.3%,97.8%,98.9% (inactive),96%,99.5%,103% (inactive),106% (inactive),100% (inactive),101%,100%
Cc1[nH]n(-c2ccccc2)c(=O)c1C(c1ccccc1[N+](=O)[O-])C(C#N)C#N (configuration not stated),106% (inactive),84.6%,98.8%,192% (active),168%,195%,112% (inactive),98.9% (inactive),98.4% (inactive),113%,81.8%
C=CCN1C(=O)C2(C(C#N)=C(N)Oc3n[nH]c(CCC)c32)c2ccccc21 (configuration not stated),100% (inactive),99.8%,102%,97.4% (inactive),100%,98.3%,100% (inactive),102% (inactive),100% (inactive),98.1%,102%
O=C(OCC(=O)N1CCN(C(=O)c2ccco2)CC1)c1cc(-c2ccccc2)nc2ccccc12,76.3% (inactive),66.6%,70.5%,161% (active),117%,153%,130% (inactive),136% (inactive),134% (inactive),114%,130%
CCOC(=O)Cc1csc(NC(=O)c2sc3nc4cc(C)ccc4cc3c2N)n1,98.6% (inactive),100%,89.8%,104% (inactive),92%,111%,114% (inactive),104% (inactive),105% (inactive),102%,104%
Clc1ccc(N=c2ssnc2Cl)cc1,97.8% (inactive),99.2%,92.9%,154% (active),139%,161%,107% (inactive),97.4% (inactive),104% (inactive),105%,99.8%
C/C(=N\NC(=O)c1ccc(Cl)cc1)c1cccc(NC(=O)C(C)C)c1,95.8% (inactive),95.1%,95.8%,99.2% (inactive),99.2%,97.2%,96.2% (inactive),97.2% (inactive),101% (inactive),101%,101%
